Data set [1] can be described thus: Inhibition of Proteus mirabilis B4 urease activity using urea as substrate incubated for 30 mins by absorbance based assay. The method in brief:
(§1)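 Berthelot ammonia assay with whole-cell P. mirabilis B4, grown overnight in LB at 37 °C, pelleted and resuspended in PBS (0.004 mg mL−1 in phosphate buffer). Cells incubated with compound (10-fold dilutions) and 50 mM urea for 30 min at 37 °C. Phenol/nitroprusside and NaOH/hypochlorite reagents added, 30 min at 37 °C, A636 read. Activity normalised to controls; IC50 by non-linear regression; n = 6.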

Data set [2] relates to Proteus mirabilis. Put plainly: Potency index, ratio of acetohydroxamic acid IC50 to test compound IC50 for inhibition of Proteus mirabilis B4 urease activity using urea as substrate incubated for 30 mins by absorbance based assay. The method in brief:
as §1

Data set [3] has as its system Proteus mirabilis. In words: Antibacterial activity against Proteus mirabilis assessed as inhibition of bacterial growth incubated for 18 hrs by absorbance based plate reader analysis. It counts as functional, organism-based. In short, it runs like this: (§2)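 Broth microdilution in LB: compound in sterile water with 5% (v/v) DMSO, two-fold serial dilutions; subculture at 1 × 10^6 CFU mL−1 added. 37 °C for 18 h, shaken 10 s before each OD600 reading taken at intervals. MIC read visually at 18 h and from growth curves as lowest concentration inhibiting growth. Wells with broth only and with bacteria only as controls.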

Data set [4] has as its system Escherichia coli. Put plainly: Antibacterial activity against Escherichia coli NSM59 assessed as inhibition of bacterial growth incubated for 18 hrs by absorbance based plate reader analysis. The data set is classed as functional, organism-based. The method in brief: as §2
Data set [5] can be described thus: Hemolytic activity in human erythrocytes at 0.080 to 5 mM incubated for 1 hrs by absorbance based assay. The data set is classed as toxicity, cell-based. Conditions: erythrocyte, 5000 µM, dose 0.08-5 mM. The method in brief: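 Pooled heparinised whole blood from three donors; erythrocytes washed three times in saline and diluted to 1% (v/v). Incubated with compound (5–0.08 mM, serial dilution of a 10 mM stock with 1% DMSO in PBS) for 1 h at 37 °C with rotation. Saline and 1% triton as controls. Supernatant absorbance read at 404 nm; % haemolysis relative to lysed cells.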

The subject of data set [6] is HepG2. Put plainly: Cytotoxicity against human HepG2 cells assessed as effect on cell survival at 10 mM measured within 24 hrs by MTT assay. The data set is classed as toxicity, cell-based. Conditions: hepg2, 24 h, 10000 µM. In short, it runs like this: (§3)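 HepG2 cells in complete DMEM at 37 °C, 5% CO2, seeded at 1 × 10^4 cells per well. Compounds diluted serially from 10 mM with 1% DMSO in DMEM; 24 h exposure. MTT (1 mg mL−1) for 60 min at 37 °C, dissolved in isopropanol, absorbance read at 590 nm (reference 620 nm). % survival relative to untreated cells; three biological repeats.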

Data set [7] has as its system HepG2. In words: Cytotoxicity against human HepG2 cells assessed as effect on cell survival at <1.25 mM measured for 24 hrs by MTT assay. The data set is classed as toxicity, cell-based. Conditions: hepg2, 24 h, 1250 µM. The method in brief:
as §3

IC50, Ratio IC50 and Activity data for 5 compounds are collected here from ChEMBL document CHEMBL6083216, “Rational design and in vitro testing of new urease inhibitors to prevent urinary catheter blockage” (RSC Med Chem, 2024).

Consider `NC(=S)NCc1ccccc1`, for which the IC50 in data set [1] is 2.27 10^-5mol/dm3. Further, the Ratio IC50 in data set [2] came out at 1.61.
In the case of `S=C(NCc1cccnc1)NCc1cccnc1`, the Activity entry in data set [3] was “Moderate_effect”; in data set [4] it was “Moderate_effect”; in data set [5], “Non-toxic”; in data set [6], “Toxic”; in data set [7], “Non-toxic”. Moreover, the IC50 in data set [1] is on record as 1.4 10^-6mol/dm3. Further, in data set [2], the Ratio IC50 was 26.1.
As to `CC(=O)NO` [ACETOHYDROXAMIC ACID], the Activity result in data set [3] is reported as “Moderate_effect”; in data set [4], “Moderate_effect”; in data set [5], “Non-toxic”; in data set [6], “Toxic”; in data set [7], “Non-toxic”. Further, the IC50 in data set [1] is on record as 3.66 10^-5mol/dm3.
For the compound `NC(=S)Nc1ccccc1` [PHENYLTHIOUREA], the IC50 in data set [1] is given as 9.66 10^-6mol/dm3. The Ratio IC50 in data set [2] amounted to 0.002.
Taken in the same sequence, the figures for `O=c1c(O)c(-c2ccc(O)c(O)c2)oc2cc(O)cc(O)c12` [QUERCETIN] were 8.66 10^-7mol/dm3 and 0.001.
